Assay results: ChEMBL document CHEMBL3232844, “Synthesis and structure activity relationships of schweinfurthin indoles” (2014)

What was measured:
Assay type in all cases: functional
CCRF-CEM = test: Cytotoxicity against human CCRF-CEM cells
A498 = test: Cytotoxicity against human A498 cells
Summary of the method: (§1)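 Tested in a 60-cell-line human tumor panel screen; the read-out is growth inhibition, reported as GI50 for each cell line.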

MCF7 = test: Cytotoxicity against human MCF7 cells; summary of the method: as §1
[1] = Cytotoxicity against human OVCAR4 cells; summary of the method: as §1
HCC 2998 = test: Cytotoxicity against human HCC2998 cells; summary of the method: as §1
BT-549 = test: Cytotoxicity against human BT549 cells; summary of the method: as §1
[2] = Cytotoxicity against human UACC62 cells
Summary of the method: (§2)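 Cell line run as part of the 60-cell-line screening panel; growth inhibition was reported as a GI50 for each line.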

MOLT-4 = test: Cytotoxicity against human MOLT4 cells; summary of the method: as §1
T47D = test: Cytotoxicity against human T47D cells; summary of the method: as §2
[3] = Cytotoxicity against human OVCAR5 cells; summary of the method: as §1
[4] = Cytotoxicity against human OVCAR3 cells; summary of the method: as §1
HT-29 = test: Cytotoxicity against human HT-29 cells; summary of the method: as §1
NCI-H460 = test: Cytotoxicity against human NCI-H460 cells; summary of the method: as §1
[5] = Cytotoxicity against human UO31 cells; summary of the method: as §2
RXF 393 = test: Cytotoxicity against human RXF393 cells; summary of the method: as §1
DU-145 = test: Cytotoxicity against human DU145 cells; summary of the method: as §1
MDA-MB-468 = test: Cytotoxicity against human MDA-MB-468 cells; summary of the method: as §1
U-251 = test: Cytotoxicity against human U251 cells; summary of the method: as §2
K562 = test: Cytotoxicity against human K562 cells; summary of the method: as §1
[6] = Cytotoxicity against human EKVX cells; summary of the method: as §1
NCI-H322M = test: Cytotoxicity against human NCI-H322M cells; summary of the method: as §1
SNB-75 = test: Cytotoxicity against human SNB75 cells; summary of the method: as §2
[7] = Cytotoxicity against human HCT15 cells; summary of the method: as §1
[8] = Cytotoxicity against human UACC257 cells; summary of the method: as §2
[9] = Cytotoxicity against human OVCAR8 cells; summary of the method: as §1
M14 = test: Cytotoxicity against human M14 cells; summary of the method: as §1
A549 = test: Cytotoxicity against human A549 cells; summary of the method: as §1
SNB-19 = test: Cytotoxicity against human SNB19 cells; summary of the method: as §1
ACHN = test: Cytotoxicity against human ACHN cells; summary of the method: as §1
SK-MEL-2 = test: Cytotoxicity against human SK-MEL-2 cells; summary of the method: as §1
SF-539 = test: Cytotoxicity against human SF539 cells; summary of the method: as §1
HOP-62 = test: Cytotoxicity against human HOP62 cells; summary of the method: as §1
KM12 = test: Cytotoxicity against human KM12 cells; summary of the method: as §1
SF-295 = test: Cytotoxicity against human SF295 cells; summary of the method: as §1
SK-MEL-5 = test: Cytotoxicity against human SK-MEL-5 cells; summary of the method: as §1
NCI-H226 = test: Cytotoxicity against human NCI-H226 cells; summary of the method: as §1
[10] = Cytotoxicity against human NCI-ADR-RES cells; summary of the method: as §1
TK-10 = test: Cytotoxicity against human TK10 cells; summary of the method: as §2
MDA-MB-231 = test: Cytotoxicity against human MDA-MB-231 cells; summary of the method: as §1
CAKI-1 = test: Cytotoxicity against human Caki1 cells; summary of the method: as §1
COLO 205 = test: Cytotoxicity against human COLO205 cells; summary of the method: as §1
SK-OV-3 = test: Cytotoxicity against human SKOV3 cells; summary of the method: as §1
LOX IMVI = test: Cytotoxicity against human LOXIMVI cells; summary of the method: as §1
NCI-H23 = test: Cytotoxicity against human NCI-H23 cells; summary of the method: as §1
[11] = read-out: pLC50 (the source's name) (converted)

COc1cc(/C=C/c2cc(O)c3ccn(C)c3c2)cc2c1O[C@]1(C)CC[C@@H](O)C(C)(C)[C@H]1C2 showed a GI50 (CCRF-CEM) of 0.38 µM, a CC50 (CCRF-CEM; [11]) of over 100 µM and a TGI (CCRF-CEM; read-out: pTGI (converted)) of over 100 µM. For the same compound, the GI50 (A498) was 6.03 µM, the CC50 (A498; [11]) was 89.1 µM and the TGI (A498; read-out: pTGI (converted)) was 38.9 µM. It also gave a GI50 (MCF7) of 0.741 µM, an LC50 (MCF7) of over 100 µM and a TGI (MCF7; read-out: pTGI (converted)) of 42.7 µM. It also gave a GI50 ([1]; OVCAR-4) of 4.27 µM, a CC50 ([1]; OVCAR-4, read-out: pLC50 (the source's name) (converted)) of over 100 µM and a TGI ([1]; OVCAR-4, read-out: pTGI (converted)) of over 100 µM. The GI50 (HCC 2998) was 4.57 µM, the CC50 (HCC 2998; [11]) was over 100 µM and the TGI (HCC 2998; read-out: pTGI (converted)) was 29.5 µM. It also gave a GI50 (BT-549) of 1.55 µM, a CC50 (BT-549; [11]) of over 100 µM and a TGI (BT-549; read-out: pTGI (converted)) of 39.8 µM. The GI50 ([2]; UACC-62) was 0.316 µM, the CC50 ([2]; UACC-62, read-out: pLC50 (the source's name) (converted)) was 77.6 µM and the TGI ([2]; UACC-62, read-out: pTGI (converted)) was 2.09 µM. For the same compound, the GI50 (MOLT-4) was 0.447 µM, the CC50 (MOLT-4; [11]) was over 100 µM and the TGI (MOLT-4; read-out: pTGI (converted)) was 10.2 µM. It also gave a GI50 (T47D) of 5.62 µM, a CC50 (T47D; [11]) of over 100 µM and a TGI (T47D; read-out: pTGI (converted)) of 60.3 µM. It also gave a GI50 ([3]; OVCAR-5) of 12.3 µM, a CC50 ([3]; OVCAR-5, read-out: pLC50 (the source's name) (converted)) of over 100 µM and a TGI ([3]; OVCAR-5, read-out: pTGI (converted)) of 77.6 µM. It also gave a GI50 ([4]; OVCAR-3) of 4.79 µM, a CC50 ([4]; OVCAR-3, read-out: pLC50 (the source's name) (converted)) of over 100 µM and a TGI ([4]; OVCAR-3, read-out: pTGI (converted)) of 42.7 µM. The GI50 (HT-29) was 1.86 µM, the CC50 (HT-29; [11]) was 63.1 µM and the TGI (HT-29; read-out: pTGI (converted)) was 7.41 µM. For the same compound, the GI50 (NCI-H460) was 1.66 µM, the CC50 (NCI-H460; [11]) was over 100 µM and the TGI (NCI-H460; read-out: pTGI (converted)) was over 100 µM. The GI50 ([5]; UO-31) was 0.437 µM, the LC50 ([5]; UO-31) was over 100 µM and the TGI ([5]; UO-31, read-out: pTGI (converted)) was 7.24 µM. For the same compound, the GI50 (RXF 393) was 0.0302 µM, the LC50 (RXF 393) was 8.71 µM and the TGI (RXF 393; read-out: pTGI (converted)) was 0.12 µM. It also gave a GI50 (DU-145) of 3.8 µM, an LC50 (50% lethal concentration) (DU-145) of over 100 µM and a TGI (DU-145; read-out: pTGI (converted)) of 91.2 µM. It also gave a GI50 (MDA-MB-468) of 1.02 µM, an LC50 (MDA-MB-468) of over 100 µM and a TGI (MDA-MB-468; read-out: pTGI (converted)) of 14.1 µM. It also gave a GI50 (U-251) of 0.417 µM, a CC50 (U-251; [11]) of over 100 µM and a TGI (U-251; read-out: pTGI (converted)) of 63.1 µM. The GI50 (K562) was 0.794 µM, the CC50 (K562; [11]) was over 100 µM and the TGI (K562; read-out: pTGI (converted)) was over 100 µM. The GI50 [6] was 4.27 µM, the CC50 [6, 11] was over 100 µM and the TGI ([6]; read-out: pTGI (converted)) was 85.1 µM. It also gave a GI50 (NCI-H322M) of 12.9 µM, a CC50 (NCI-H322M; [11]) of over 100 µM and a TGI (NCI-H322M; read-out: pTGI (converted)) of over 100 µM. It also gave a GI50 (SNB-75) of 0.138 µM, a CC50 (SNB-75; [11]) of 93.3 µM and a TGI (SNB-75; read-out: pTGI (converted)) of 8.91 µM. It also gave a GI50 ([7]; HCT-15) of 0.832 µM, a CC50 ([7]; HCT-15, read-out: pLC50 (the source's name) (converted)) of over 100 µM and a TGI ([7]; HCT-15, read-out: pTGI (converted)) of 4.37 µM. For the same compound, the GI50 ([8]; UACC-257) was 1.74 µM, the CC50 ([8]; UACC-257, read-out: pLC50 (the source's name) (converted)) was over 100 µM and the TGI ([8]; UACC-257, read-out: pTGI (converted)) was 8.13 µM. It also gave a GI50 ([9]; OVCAR-8) of 11.2 µM, a CC50 ([9]; OVCAR-8, read-out: pLC50 (the source's name) (converted)) of over 100 µM and a TGI ([9]; OVCAR-8, read-out: pTGI (converted)) of 77.6 µM. For the same compound, the GI50 (M14) was 0.525 µM, the CC50 (M14; [11]) was over 100 µM and the TGI (M14; read-out: pTGI (converted)) was 4.37 µM. For the same compound, the GI50 (A549) was 4.9 µM, the CC50 (A549; [11]) was over 100 µM and the TGI (A549; read-out: pTGI (converted)) was 64.6 µM. For the same compound, the GI50 (SNB-19) was 1.45 µM, the CC50 (SNB-19; [11]) was over 100 µM and the TGI (SNB-19; read-out: pTGI (converted)) was over 100 µM. It also gave a GI50 (ACHN) of 0.776 µM, an LC50 (concentration killing 50% of cells) (ACHN) of over 100 µM and a TGI (ACHN; read-out: pTGI (converted)) of 55 µM. For the same compound, the GI50 (SK-MEL-2) was 0.692 µM, the CC50 (SK-MEL-2; [11]) was over 100 µM and the TGI (SK-MEL-2; read-out: pTGI (converted)) was 12.9 µM. It also gave a GI50 (SF-539) of 0.105 µM, a TGI (SF-539; read-out: pTGI (converted)) of 1.38 µM and a GI50 (HOP-62) of 0.407 µM. It also gave a CC50 (HOP-62; [11]) of over 100 µM, a TGI (HOP-62; read-out: pTGI (converted)) of 5.01 µM and a GI50 (KM12) of 1.26 µM. It also gave a CC50 (KM12; [11]) of 34.7 µM, a TGI (KM12; read-out: pTGI (converted)) of 7.08 µM and a GI50 (SF-295; read-out: GI50) of 0.76 µM. For the same compound, the GI50 (SF-295; read-out: pGI50 (converted)) was 0.759 µM, the TGI (SF-295; read-out: pTGI (converted)) was 2.75 µM and the GI50 (SK-MEL-5) was 1.15 µM. For the same compound, the CC50 (SK-MEL-5; [11]) was 5.25 µM, the TGI (SK-MEL-5; read-out: pTGI (converted)) was 2.45 µM and the GI50 (NCI-H226) was 11.5 µM. It also gave a CC50 (NCI-H226; [11]) of 64.6 µM, a TGI (NCI-H226; read-out: pTGI (converted)) of 26.9 µM and a GI50 [10] of 9.55 µM. For the same compound, the CC50 [10, 11] was over 100 µM, the TGI ([10]; read-out: pTGI (converted)) was 69.2 µM and the GI50 (TK-10) was 3.72 µM. For the same compound, the LC50 (TK-10) was over 100 µM, the TGI (TK-10; read-out: pTGI (converted)) was 64.6 µM and the GI50 (MDA-MB-231) was 1.12 µM. For the same compound, the LC50 (MDA-MB-231) was over 100 µM, the TGI (MDA-MB-231; read-out: pTGI (converted)) was 28.2 µM and the GI50 (CAKI-1) was 2.29 µM. The LC50 (CAKI-1) was over 100 µM, the TGI (CAKI-1; read-out: pTGI (converted)) was 21.9 µM and the GI50 (COLO 205) was 1.66 µM. For the same compound, the CC50 (COLO 205; [11]) was 7.08 µM, the TGI (COLO 205; read-out: pTGI (converted)) was 3.47 µM and the GI50 (SK-OV-3) was 3.02 µM. The LC50 (SK-OV-3) was over 100 µM, the TGI (SK-OV-3; read-out: pTGI (converted)) was 72.4 µM and the GI50 (LOX IMVI) was 0.977 µM. The CC50 (LOX IMVI; [11]) was over 100 µM, the TGI (LOX IMVI; read-out: pTGI (converted)) was 50.1 µM and the GI50 (NCI-H23) was 2.45 µM. For the same compound, the CC50 (NCI-H23; [11]) was over 100 µM and the TGI (NCI-H23; read-out: pTGI (converted)) was 30.2 µM.
